Assay results published in ChEMBL document CHEMBL4043304, “Synthesis and Evaluation of Hydrogen Peroxide Sensitive Prodrugs of Methotrexate and Aminopterin for the Treatment of Rheumatoid Arthritis” (J Med Chem, 2018).
In brackets after ≈: the same amount, converted by molar mass. Activity calls are given as the source filed them. The rule behind the calls is not given here.

Columns and labels:
MCF7 [1] = test: Cytotoxicity against human MCF7 cells assessed as decrease in cell viability after 48 hrs by MTS assay; format: functional, cell-based
In short: (§1)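 MCF-7 (DMEM) or NCI-H460 (RPMI), 10% FBS, seeded at 10^4 or 7×10^3 cells/well respectively and attached for 24 h. Exposed to serial compound concentrations for 48 h, then MTS read at 490 nm. DMSO ≤0.4% matched controls. Triplicate. IC50 by non-linear regression.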

NCI-H460 [2] = test: Cytotoxicity against human NCI-H460 cells assessed as decrease in cell viability preincubated with H2O2 for 24 hrs followed by cell addition measured after 48 hrs by MTS assay; format: functional, cell-based
In short: (§2)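 Compound pre-activated at 125 µM with 1.25 mM H2O2 in DMSO:PBS 1:1, 24 h at 21 °C. Then added to MCF-7 or NCI-H460 cells (24 h attached) for 48 h. Final H2O2 <10 µM. MTS read at 490 nm. Triplicate. IC50 by non-linear regression.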

[3] = Intrinsic clearance in CD1 mouse liver microsomes at 10 uM after 5 to 240 mins by RP-UPLC-UV method; format: ADME, microsome; conditions: read-out: CLH
In short: (§3)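 Pooled male liver microsomes (human, or CD-1 mouse) in PBS at 37 °C with 10 µM compound. Reaction started with NADPH. Aliquots taken 0–60 min (mouse also 120 and 240 min) and quenched with cold MeCN/diclofenac. Read by RP-UPLC-UV, ln[C] vs time, first order. No-NADPH control run; verapamil (human) or diphenhydramine (mouse) as reference.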

[4] = Half life in PBS/DMSO mixture at pH 7.4 by RP-UPLC-UV method; format: physicochemical
[5] = Metabolic stability in human plasma at 20 uM after 24 hrs by RP-UPLC-UV method; format: ADME, cell-free; conditions: read-out: Stability
In short: (§4)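 Reconstituted lyophilized human or mouse plasma mixed about 1:1 with PBS and pre-warmed to 37 °C. Compound added to 20 µM final. […] Procaine (human) and diltiazem (mouse) as controls.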

[6] = Half life in SIF by RP-UPLC-UV method; format: physicochemical
In short: (§5)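 SGF or SIF (SIF adjusted to pH 7.5) dosed from a 10 mM DMSO stock. Incubated at 37 °C and sampled at 0, 1, 2, 4 and 24 h. Run in triplicate.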

[7] = Chemical stability in PBS/DMSO mixture at pH 7.4 after 24 hrs by RP-UPLC-UV method; format: physicochemical; conditions: read-out: Stability
[8] = Prodrug activation in DMSO/PBS mixture assessed as formation of aminopterin at 50 uM after <3 hrs in presence of 0.5 mM H2O2 by RP-UPLC-MS method
In short: (§6)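 50 µM prodrug in 30% DMSO/PBS pH 7.4 at 37 °C with diclofenac internal standard. Started with H2O2 at 0.5 mM final. Sampled 5 min to 4 h (some compounds to 48 h). RP-UPLC-UV at 306 nm. No-H2O2 control run in parallel. Triplicate.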

[9] = Half life in human plasma at 20 uM by RP-UPLC-UV method; format: ADME, cell-free; in short: as §4
Mus musculus [10] = test: Toxicity in collagen-induced DBA/1J mouse arthritis model assessed as decrease in body weight at 8.8 mg/kg, ip administered daily for 2 weeks starting on day 27 post first immunization measured thrice per week during compound dosing; format: organism-based; conditions: in vivo, 336 h
In short: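 CIA in male DBA/1J mice (8–9 wk, n = 8/group) from chicken type-II collagen/CFA immunization (day −1, boost day 21). Daily i.p. dosing in 2% DMSO/PBS for 14 days starting day 27. Body weight recorded three times weekly as a general-health indicator, compared with vehicle. Data are mean ± SEM.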

Mus musculus [11] = test: Antiarthritic activity in collagen-induced DBA/1J mouse arthritis model assessed as decrease in incidence of arthritis at 8.8 mg/kg, ip administered daily for 2 weeks starting on day 27 post first immunization measured thrice per week during compound dosing relative to control; format: functional, organism-based
In short: (§7)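 Male DBA/1J mice (8–9 wk, n = 8/group). Arthritis induced by intradermal tail-base immunization with 100 µg chicken type-II collagen in CFA on day −1, with a 50 µg boost on day 21. Daily i.p. dosing in 2% DMSO/PBS for 14 days from day 27. Blinded scoring three times weekly, 0–15 per limb (max 60). Vehicle group as control. Mann-Whitney test.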

NCI-H460 [12] = test: Cytotoxicity against human NCI-H460 cells assessed as decrease in cell viability after 48 hrs by MTS assay; format: functional, cell-based; in short: as §1
[13] = Intrinsic clearance in human liver microsomes at 10 uM after 5 to 60 mins by RP-UPLC-UV method; format: ADME, microsome; conditions: read-out: CLH; in short: as §3
Mus musculus [14] = test: Antiarthritic activity in collagen-induced DBA/1J mouse arthritis model assessed as reduction of macroscopic score at 8.8 mg/kg, ip administered daily for 2 weeks starting on day 27 post first immunization measured thrice per week during compound dosing relative to control; format: functional, organism-based; in short: as §7
[15] = Prodrug activation in DMSO/PBS mixture assessed as formation of (S)-2-(4-(((2,4-diaminopteridin-6-yl)methyl)(4-hydroxybenzyl)amino)benzamido)pentanedioic acid at 50 uM measured within 2 hrs in presence of 0.5 mM H2O2 by RP-UPLC-MS method; in short: as §6
[16] = Half life in mouse plasma at 20 uM by RP-UPLC-UV method; format: ADME, cell-free; in short: as §4
[17] = Prodrug activation in DMSO/PBS mixture assessed as formation of aminopterin at 100 uM after 2 to 48 hrs in presence of 0.25 to 10 mM H2O2 […]
MCF7 [18] = test: Cytotoxicity against human MCF7 cells assessed as decrease in cell viability preincubated with H2O2 for 24 hrs followed by cell addition measured after 48 hrs by MTS assay; format: functional, cell-based; in short: as §2
[19] = Half life in SGF by RP-UPLC-UV method; format: physicochemical; in short: as §5
[20] = Prodrug activation in DMSO/PBS mixture assessed as formation of aminopterin at 50 uM measured within 2 hrs in presence of 0.5 mM H2O2 by RP-UPLC-MS method; in short: as §6
[21] = Kinetic solubility of the compound in DMSO/PBS mixture after 20 hrs by RP-UPLC-UV method; format: physicochemical
In short: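 100 µM compound in 1% DMSO/PBS pH 7.4, shaken 20 h at 37 °C. Centrifuged to remove insoluble material; supernatant quantified by RP-UPLC-UV at 306 nm. Triplicate.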

[22] = Prodrug activation in DMSO/PBS mixture assessed as formation of (S)-dimethyl 2-(4-((2,4-diaminopteridin-6-yl)methylamino)benzamido)pentanedioate at 50 uM measured within 2 hrs in presence of 0.5 mM H2O2 by RP-UPLC-MS method; in short: as §6
[23] = Metabolic stability in mouse plasma at 20 uM after 8 hrs by RP-UPLC-UV method; format: ADME, cell-free; conditions: read-out: Stability; in short: as §4
Mus musculus [24] = test: Antiarthritic activity in collagen-induced DBA/1J mouse arthritis model assessed as reduction of macroscopic score at 6.8 mg/kg, ip administered daily for 2 weeks starting on day 27 post first immunization measured thrice per week during compound dosing relative to control; format: functional, organism-based
In short: (§8)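 Male DBA/1J mice, 8–9 weeks. CIA induced by intradermal/subcutaneous tail-base immunization with 100 µg chicken type-II collagen in CFA on day -1, boosted with 50 µg on day 21. From day 27, i.p. dosing once daily for 14 days in 2% DMSO/PBS vehicle, n = 8 per group. Three times weekly, blinded limb scoring (0–15 per limb, max 60) and body weight. Reported as mean ± SEM; one-tailed Mann-Whitney test.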

Mus musculus [25] = test: Toxicity in collagen-induced DBA/1J mouse arthritis model assessed as decrease in body weight at 6.8 mg/kg, ip administered daily for 2 weeks starting on day 27 post first immunization measured up to day 33; format: organism-based; conditions: in vivo, 336 h; in short: as §8
Mus musculus [26] = test: Antiarthritic activity in collagen-induced DBA/1J mouse arthritis model assessed as decrease in incidence of arthritis at 6.8 mg/kg, ip administered daily for 2 weeks starting on day 27 post first immunization measured thrice per week during compound dosing relative to control; format: functional, organism-based; in short: as §8
[27] = Prodrug activation in DMSO/PBS mixture assessed as formation of Dimethyl (4-(((2,4-Diaminopteridin-6-yl)methyl)(methyl)amino)-benzoyl)-L-glutamate at 50 uM after <3 hrs in presence of 0.5 mM H2O2 by RP-UPLC-MS method; in short: as §6
[28] = Prodrug activation in DMSO/PBS mixture assessed as formation of (S)-dimethyl 2-(4-(((2,4-diaminopteridin-6-yl)methyl)(4-hydroxybenzyl)amino)benzamido)pentanedioate at 50 uM measured within 2 hrs in presence of 0.5 mM H2O2 by RP-UPLC-MS method; in short: as §6
[29] = Prodrug activation in DMSO/PBS mixture assessed as formation of (S)-dimethyl 2-(4-((2,4-diaminopteridin-6-yl)methylamino)benzamido)pentanedioate at 50 uM after 2 hrs in presence of 0.5 mM H2O2 by RP-UPLC-MS method

Nc1nc(N)c2nc(CN(Cc3ccc(B(O)O)cc3)c3ccc(C(=O)N[C@@H](CCC(=O)O)C(=O)O)cc3)cnc2n1
Activity (MCF7 [1]): inactive | Activity (NCI-H460 [2]): Active | microsomal CLint at 10 µM [3]: 2.6 µL/min/mg | half-life [4]: 24 days | remaining at 24 h, 20 µM [5]: 82% | half-life [6]: 36.1 days | remaining at 24 h [7]: > 90% | Drug metabolism [8]: Metabolite detected | half-life at 20 µM [9]: 2.33 days | Activity (Mus musculus [10]): Non-Toxic | Activity (Mus musculus [11]): Active | Activity (NCI-H460 [12]): inactive | microsomal CLint at 10 µM [13]: 1.2 µL/min/mg | Activity (Mus musculus [14]): Active | Drug metabolism [15]: Metabolite detected | half-life at 20 µM [16]: 2.62 days | Drug metabolism [17]: Metabolite detected | Activity (MCF7 [18]): Active | half-life [19]: 32.1 days | Drug metabolism [20]: Metabolite not detected | solubility kinetic at 20 h ([21]; read-out: Kinetic_solubility): 83 µM (≈ 47.7 µg/mL) | Drug metabolism [22]: Metabolite not detected | remaining at 8 h, 20 µM [23]: 91%

Nc1nc(N)c2nc(CNc3ccc(C(=O)N[C@@H](CCC(=O)O)C(=O)O)cc3)cnc2n1 [AMINOPTERIN]
Activity (MCF7 [1]): Active | Activity (Mus musculus [24]): Active | Activity (Mus musculus [25]): Toxic | Activity (NCI-H460 [12]): Active | solubility kinetic at 20 h ([21]; read-out: Kinetic_solubility): > 1000 µM | Activity (Mus musculus [26]): Active

COC(=O)CC[C@H](NC(=O)c1ccc(N(C)Cc2cnc3nc(N)nc(NC(=O)OCc4ccc(B(O)O)c(F)c4)c3n2)cc1)C(=O)OC
Drug metabolism [27]: > 95% | solubility kinetic at 20 h [21]: 4.6 µM (≈ 3.12 µg/mL)

COC(=O)CC[C@H](NC(=O)c1ccc(N(Cc2ccc(B(O)O)cc2)Cc2cnc3nc(N)nc(N)c3n2)cc1)C(=O)OC
Drug metabolism [28]: Metabolite detected | Drug metabolism [29]: Metabolite detected | Drug metabolism [20]: Metabolite not detected | solubility kinetic at 20 h ([21]; read-out: Kinetic_solubility): 4.1 µM (≈ 2.47 µg/mL) | Drug metabolism [22]: Metabolite not detected
